In ChEMBL document CHEMBL2331271, “Stereoselective synthesis of a new class of potent and selective inhibitors of human Δ8,7-sterol isomerase” (Bioorg Med Chem, 2013):
≈ marks a conversion by molar mass, not a printed value. Calls of active or inactive are those of the source. The rule behind the calls is not given here.

Columns and labels:
Yarrowia lipolytica = assay: Antifungal activity against Yarrowia lipolytica assessed as inhibition of fungal growth; type: functional
Procedure, shortened: (§1)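 MIC by DIN 58940-84 broth dilution, strains kept in log phase at 28 °C in yeast extract/peptone/glucose medium, 0.5 McFarland standard. Compounds in ethanol stock 0.8 mg/mL, tested at 50, 25 and 12.5 µg/mL in duplicate wells. Controls: sterility, ethanol-only, clotrimazole 0.5 µg/mL, ketoconazole series. MIC = lowest concentration giving visibly complete growth inhibition.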

Nakaseomyces glabratus = assay: Antifungal activity against Candida glabrata assessed as inhibition of fungal growth; type: functional; procedure, shortened: as §1
[1] = molecular target: 3-beta-hydroxysteroid-Delta(8),Delta(7)-isomerase (Homo sapiens, UniProt Q15125); assay: Inhibition of delta8,7-sterol isomerase-mediated cholesterol biosynthesis in human HL60 cells assessed as increase in zymostenol accumulation; type: cell-based; settings: for inhibition: HL-60
Chain of 3-beta-hydroxysteroid-Delta(8),Delta(7)-isomerase (Q15125 whole entry): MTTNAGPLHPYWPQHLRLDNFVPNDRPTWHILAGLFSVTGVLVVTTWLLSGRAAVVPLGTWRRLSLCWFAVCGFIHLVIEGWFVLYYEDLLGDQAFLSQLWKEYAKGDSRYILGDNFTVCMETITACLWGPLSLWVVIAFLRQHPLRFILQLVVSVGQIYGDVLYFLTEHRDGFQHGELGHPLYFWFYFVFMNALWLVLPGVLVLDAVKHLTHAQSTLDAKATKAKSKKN
Procedure, shortened: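 HL-60 cells (10^6) incubated 24 h at 37 °C, 5% CO2 in lipid-free medium with 1% LPDS, with compound in ethanol at final 1 or 50 µM. Cells were then saponified in 1 M NaOH at 70 °C for 60 min, extracted into TBME with cholestane internal standard, and silylated with TSIM. The sterol pattern was read by GC-MS full scan, with sterols identified by retention time and MS against authentic samples.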

Saccharomyces cerevisiae = assay: Antifungal activity against Saccharomyces cerevisiae assessed as inhibition of fungal growth; type: functional; procedure, shortened: as §1
HL-60 = assay: Cytotoxicity against human HL60 cells by MTT assay; type: cell-based
Procedure, shortened: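 Human leukemia HL-60 cells, kept in RPMI 1640 with 10% FBS without antibiotics at 37 °C, 5% CO2. Cytotoxicity by standard Mosmann MTT test. IC50 from dose-response curves run in triplicate, reported with 95% confidence interval and R2.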

[2] = Selectivity index, ratio of cytotoxic IC50 against human HL60 cells to IC50 for delta8,7-sterol isomerase-mediated cholesterol biosynthesis in human HL60 cells; type: functional, HL-60
Procedure, shortened: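 Cytotoxicity IC50 from the HL-60 MTT test, in triplicate. Cholesterol biosynthesis IC50 came from HL-60 cells given graded inhibitor concentrations for 24 h in lipid-free medium with 1% LPDS plus 2-13C-acetate at final 62.5 µg/mL. Labelled cholesterol was measured by GC-MS (ions 372–379, 462–469), normalised to Bradford protein, and % inhibition fitted sigmoidally with bottom 0, in triplicate.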

Cc1cccc(N[C@H]2CC[C@]3(C)[C@@H]([C@H](C)CCCC(C)C)CC[C@@]3(C)C2=O)c1C
MIC (Yarrowia lipolytica): 25 µg/mL (≈ 62.9 µM)
MIC (Nakaseomyces glabratus): 25 µg/mL (≈ 62.9 µM)
inhibition [1]: inactive
MIC (Saccharomyces cerevisiae): 25 µg/mL (≈ 62.9 µM)

CC(C)CCC[C@@H](C)[C@H]1CC[C@@]2(C)[C@@H](O)[C@@H](NCc3ccc(Cl)cc3Cl)CC[C@]12C
MIC (Yarrowia lipolytica): 25 µg/mL (≈ 55 µM)
MIC (Nakaseomyces glabratus): 25 µg/mL (≈ 55 µM)
MIC (Saccharomyces cerevisiae): 25 µg/mL (≈ 55 µM)

Cc1cccc(N[C@H]2CC[C@]3(C)[C@@H]([C@H](C)CCCC(C)C)CC[C@@]3(C)[C@H]2O)c1C (mixture of isomers)
MIC (Yarrowia lipolytica): 25 µg/mL
MIC (Nakaseomyces glabratus): 25 µg/mL
MIC (Saccharomyces cerevisiae): 25 µg/mL

CC(C)CCC[C@@H](C)[C@H]1CC[C@@]2(C)[C@@H](O)[C@@H](NCc3ccc(I)o3)CC[C@]12C
MIC (Yarrowia lipolytica): 25 µg/mL (≈ 49.9 µM)
MIC (Nakaseomyces glabratus): 25 µg/mL (≈ 49.9 µM)
MIC (Saccharomyces cerevisiae): 25 µg/mL (≈ 49.9 µM)

CC(C)CCC[C@@H](C)[C@H]1CC[C@@]2(C)[C@@H](O)[C@@H](N(Cc3ccccc3)Cc3ccccc3)CC[C@]12C
MIC (Yarrowia lipolytica): 25 µg/mL (≈ 52.5 µM)
MIC (Nakaseomyces glabratus): 25 µg/mL (≈ 52.5 µM)
IC50 [1]: > 1 µM
IC50 (HL-60): 27 µM
MIC (Saccharomyces cerevisiae): 25 µg/mL (≈ 52.5 µM)

CC(C)CCC[C@@H](C)[C@H]1CC[C@@]2(C)[C@@H](O)[C@@H](NCc3cccnc3)CC[C@]12C
MIC (Yarrowia lipolytica): 25 µg/mL (≈ 64.7 µM)
MIC (Nakaseomyces glabratus): 25 µg/mL (≈ 64.7 µM)
MIC (Saccharomyces cerevisiae): 25 µg/mL (≈ 64.7 µM)

CC(C)CCC[C@@H](C)[C@H]1CC[C@@]2(C)[C@@H](O)[C@@H](N(C)C)CC[C@]12C
MIC (Yarrowia lipolytica): 25 µg/mL (≈ 77.3 µM)
MIC (Nakaseomyces glabratus): 25 µg/mL (≈ 77.3 µM)
IC50 [1]: 0.576 µM
IC50 (HL-60): 17 µM
MIC (Saccharomyces cerevisiae): 25 µg/mL (≈ 77.3 µM)

CC(C)CCC[C@@H](C)[C@H]1CC[C@@]2(C)C(=O)[C@@H](N3CCN(C)CC3)CC[C@]12C
MIC (Yarrowia lipolytica): 25 µg/mL (≈ 66.4 µM)
MIC (Nakaseomyces glabratus): 25 µg/mL (≈ 66.4 µM)
inhibition [1]: inactive
MIC (Saccharomyces cerevisiae): 25 µg/mL (≈ 66.4 µM)

CC(C)CCC[C@@H](C)[C@H]1CC[C@@]2(C)[C@@H](O)[C@@H](NCc3cccc(Cl)c3Cl)CC[C@]12C
MIC (Yarrowia lipolytica): 25 µg/mL (≈ 55 µM)
MIC (Nakaseomyces glabratus): 25 µg/mL (≈ 55 µM)
MIC (Saccharomyces cerevisiae): 25 µg/mL (≈ 55 µM)

CC(C)CCC[C@@H](C)[C@H]1CC[C@@]2(C)[C@H](O)[C@@H](NCc3ccoc3)CC[C@]12C
MIC (Yarrowia lipolytica): 25 µg/mL (≈ 66.6 µM)
MIC (Nakaseomyces glabratus): 25 µg/mL (≈ 66.6 µM)
inhibition [1]: inactive
MIC (Saccharomyces cerevisiae): 25 µg/mL (≈ 66.6 µM)

C=CCCCN[C@H]1CC[C@]2(C)[C@@H]([C@H](C)CCCC(C)C)CC[C@@]2(C)[C@@H]1O
MIC (Yarrowia lipolytica): 25 µg/mL (≈ 68.8 µM)
MIC (Nakaseomyces glabratus): 25 µg/mL (≈ 68.8 µM)
inhibition [1]: inactive
MIC (Saccharomyces cerevisiae): 25 µg/mL (≈ 68.8 µM)

CC(C)CCC[C@@H](C)[C@H]1CC[C@@]2(C)[C@@H](O)[C@@H](N)CC[C@]12C
MIC (Yarrowia lipolytica): 25 µg/mL (≈ 84.6 µM)
MIC (Nakaseomyces glabratus): 25 µg/mL (≈ 84.6 µM)
IC50 [1]: 0.581 µM
IC50 (HL-60): 11 µM
MIC (Saccharomyces cerevisiae): 25 µg/mL (≈ 84.6 µM)

COc1ccc(CN[C@H]2CC[C@]3(C)[C@@H]([C@H](C)CCCC(C)C)CC[C@@]3(C)[C@H]2O)c(OC)c1
MIC (Yarrowia lipolytica): 25 µg/mL (≈ 56.1 µM)
MIC (Nakaseomyces glabratus): 25 µg/mL (≈ 56.1 µM)
MIC (Saccharomyces cerevisiae): 25 µg/mL (≈ 56.1 µM)

CC(C)CCC[C@@H](C)[C@H]1CC[C@@]2(C)[C@@H](O)[C@@H](N3CCN(C)CC3)CC[C@]12C
MIC (Yarrowia lipolytica): 25 µg/mL (≈ 66 µM)
MIC (Nakaseomyces glabratus): 25 µg/mL (≈ 66 µM)
MIC (Saccharomyces cerevisiae): 25 µg/mL (≈ 66 µM)

CC(C)CCC[C@@H](C)[C@H]1CC[C@@]2(C)[C@H](O)[C@@H](NCc3cccc(Cl)c3)CC[C@]12C
MIC (Yarrowia lipolytica): 25 µg/mL (≈ 59.5 µM)
MIC (Nakaseomyces glabratus): 25 µg/mL (≈ 59.5 µM)
inhibition [1]: inactive
MIC (Saccharomyces cerevisiae): 25 µg/mL (≈ 59.5 µM)

C=CCCCN(C)[C@H]1CC[C@]2(C)[C@@H]([C@H](C)CCCC(C)C)CC[C@@]2(C)[C@H]1O
MIC (Yarrowia lipolytica): 25 µg/mL (≈ 66.2 µM)
MIC (Nakaseomyces glabratus): 25 µg/mL (≈ 66.2 µM)
IC50 [1]: 0.018 µM
IC50 (HL-60): 7 µM
Ratio IC50 [2]: 390
MIC (Saccharomyces cerevisiae): 25 µg/mL (≈ 66.2 µM)

CC(C)CCC[C@@H](C)[C@H]1CC[C@@]2(C)[C@@H](O)[C@@H](NCc3ccccc3)CC[C@]12C
MIC (Yarrowia lipolytica): 25 µg/mL (≈ 64.8 µM)
MIC (Nakaseomyces glabratus): 25 µg/mL (≈ 64.8 µM)
IC50 [1]: 0.015 µM
IC50 (HL-60): 8 µM
MIC (Saccharomyces cerevisiae): 25 µg/mL (≈ 64.8 µM)
